In ChEMBL document CHEMBL4038284, “Synthesis of novel quinoline-based 4,5-dihydro-1H-pyrazoles as potential anticancer, antifungal, antibacterial and antiprotozoal agents” (Eur J Med Chem, 2017):
In brackets after ≈: the same amount, converted by molar mass. Activity calls are given as the source filed them. The calls are words filed in the database; no cut-off is given here.

Tests used:
[1] = tested on: OVCAR-5; assay: Growth inhibition of human OVCAR5 cells at 10 uM incubated for 48 hrs by sulforhodamine B assay; type: functional, cell-based
How it was run: (§1)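 NCI 60-line panel, single 10 μM dose. Cells were grown in RPMI-1640 with 5% FBS and 2 mM L-glutamine and pre-incubated 24 h before compound addition (DMSO stock). Exposure was 48 h at 37 °C, 5% CO2. Cells were fixed with cold TCA (10% final), stained with 0.4% SRB, bound dye dissolved in 10 mM Tris base, A515 read. Growth was taken relative to time-zero and untreated control plates.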

[2] = tested on: Candida albicans; assay: Growth inhibition of Candida albicans ATCC 10231 at 3.4 ug/ml incubated for 48 hrs under dark condition by broth microdilution method relative to control; type: functional; details: ATCC 10231, 48 h, read-out: GI
[3] = tested on: OVCAR-3; assay: Growth inhibition of human OVCAR3 cells at 10 uM incubated for 48 hrs by sulforhodamine B assay; type: functional, cell-based; how it was run: as §1
[4] = tested on: ACHN; assay: Growth inhibition of human ACHN cells at 10 uM incubated for 48 hrs by sulforhodamine B assay; type: functional, cell-based
How it was run: (§2)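 NCI 60-cell-line screen at a single 10 µM dose. Cells in RPMI-1640 with 5% FBS and 2 mM L-glutamine, pre-incubated 24 h, then treated for 48 h at 37 °C. TCA fixation, sulforhodamine B staining, absorbance at 515 nm. Percentage growth calculated against time-zero and untreated controls.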

[5] = tested on: RPMI-8226; assay: Growth inhibition of human RPMI8226 cells at 10 uM incubated for 48 hrs by sulforhodamine B assay; type: functional, cell-based; how it was run: as §1
[6] = tested on: MOLT-4; assay: Growth inhibition of human MOLT4 cells at 10 uM incubated for 48 hrs by sulforhodamine B assay; type: functional, cell-based; how it was run: as §1
[7] = tested on: HT-29; assay: Growth inhibition of human HT-29 cells at 10 uM incubated for 48 hrs by sulforhodamine B assay; type: functional, cell-based; how it was run: as §1
[8] = tested on: Candida albicans; assay: Growth inhibition of Candida albicans ATCC 10231 at 62.5 ug/ml incubated for 48 hrs under dark condition by broth microdilution method relative to control; type: functional; details: ATCC 10231, 48 h, read-out: GI
How it was run: (§3)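 CLSI M27-A3 broth microdilution in RPMI-1640, DMSO ≤1%. Inoculum 1-5 × 10^3 CFU/mL. Incubated 48 h at 30 °C, dark. % inhibition = 100 − (OD405 test − sterility control)/(OD405 growth control − sterility control), with growth and sterility control wells. Triplicate.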

[9] = tested on: CCRF-CEM; assay: Growth inhibition of human CCRF-CEM cells at 10 uM incubated for 48 hrs by sulforhodamine B assay; type: functional, cell-based; how it was run: as §2
[10] = tested on: EKVX; assay: Growth inhibition of human EKVX cells at 10 uM incubated for 48 hrs by sulforhodamine B assay; type: functional, cell-based; how it was run: as §2
[11] = tested on: NCI/ADR-RES; assay: Growth inhibition of human NCI/ADR-RES cells at 10 uM incubated for 48 hrs by sulforhodamine B assay; type: functional, cell-based; how it was run: as §1
[12] = tested on: HOP-92; assay: Growth inhibition of human HOP92 cells at 10 uM incubated for 48 hrs by sulforhodamine B assay; type: functional, cell-based; how it was run: as §1
[13] = tested on: NCI-H460; assay: Growth inhibition of human NCI-H460 cells at 10 uM incubated for 48 hrs by sulforhodamine B assay; type: functional, cell-based; how it was run: as §1
[14] = tested on: NCI-H23; assay: Growth inhibition of human NCI-H23 cells at 10 uM incubated for 48 hrs by sulforhodamine B assay; type: functional, cell-based; how it was run: as §1
[15] = tested on: HCT-116; assay: Growth inhibition of human HCT116 cells at 10 uM incubated for 48 hrs by sulforhodamine B assay; type: functional, cell-based; how it was run: as §2
[16] = tested on: MCF7; assay: Growth inhibition of human MCF7 cells at 10 uM incubated for 48 hrs by sulforhodamine B assay; type: functional, cell-based; how it was run: as §1
[17] = tested on: HCT-15; assay: Growth inhibition of human HCT15 cells at 10 uM incubated for 48 hrs by sulforhodamine B assay; type: functional, cell-based; how it was run: as §2
[18] = tested on: IGROV-1; assay: Growth inhibition of human IGROV1 cells at 10 uM incubated for 48 hrs by sulforhodamine B assay; type: functional, cell-based; how it was run: as §1
[19] = tested on: Trypanosoma cruzi; assay: Antitrypanosomal activity against Trypanosoma cruzi Tulahuen intracellular amastigote harboring LacZ infected in human U937 cells after 72 hrs by CPRG/Nonidet reagent based spectrophotometric method; type: functional, cell-based; details: U-937, 72 h
How it was run: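 U-937 cells at 2.5 × 10^5 cells/mL in RPMI-1640 with 10% serum and 0.1 µg/mL PMA were infected with β-galactosidase-transfected Tulahuen epimastigotes at 5 parasites per cell. Infected cells were exposed to 50, 12.5, 3.125 and 0.78 µg/mL for 72 h. CPRG (100 uM) and 0.1% Nonidet P-40 were added for 3 h, read at 570 nm. EC50 by Probit. Triplicate, at least two experiments; benznidazole as reference.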

[20] = tested on: SN12C; assay: Growth inhibition of human SN12C cells at 10 uM incubated for 48 hrs by sulforhodamine B assay; type: functional, cell-based
How it was run: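 NCI-60 single-dose screen at 10 µM for 48 h. Cells were grown in RPMI-1640 with 5% FBS and 2 mM L-glutamine and preincubated 24 h before compound. Time-zero plates were TCA-fixed at compound addition. After exposure, cells were TCA-fixed, stained with SRB and read at 515 nm. Percentage growth was calculated against time-zero and untreated-control absorbances.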

[21] = tested on: Candida albicans; assay: Growth inhibition of Candida albicans ATCC 10231 at 250 ug/ml incubated for 48 hrs under dark condition by broth microdilution method relative to control; type: functional; details: ATCC 10231, 48 h, read-out: GI; how it was run: as §3
[22] = tested on: Cryptococcus neoformans; assay: Growth inhibition of Cryptococcus neoformans ATCC 32264 at 15.62 ug/ml incubated for 48 hrs under dark condition by broth microdilution method relative to control; type: functional; details: ATCC 32264, 48 h, read-out: GI; how it was run: as §3
[23] = tested on: Candida albicans; assay: Growth inhibition of Candida albicans ATCC 10231 at 15.62 ug/ml incubated for 48 hrs under dark condition by broth microdilution method relative to control; type: functional; details: ATCC 10231, 48 h, read-out: GI; how it was run: as §3
[24] = tested on: Candida albicans; assay: Growth inhibition of Candida albicans ATCC 10231 at 125 ug/ml incubated for 48 hrs under dark condition by broth microdilution method relative to control; type: functional; details: ATCC 10231, 48 h, read-out: GI; how it was run: as §3
[25] = tested on: K562; assay: Growth inhibition of human K562 cells at 10 uM incubated for 48 hrs by sulforhodamine B assay; type: functional, cell-based; how it was run: as §1
[26] = tested on: Leishmania panamensis; assay: Antileshmanial activity against EpiR/GFP fused Leishmania panamensis MHOM/CO/87/UA140 intracellular amastigotes infected in human […] cells after 72 hrs by flow cytometric method; type: functional, cell-based; details: MHOM/CO/87/UA140, 72 h
How it was run: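 PMA-treated U-937 cells (3 × 10^5 cells/mL) infected with stationary-phase GFP L. panamensis promastigotes (15:1), 3 h at 34 °C, then washed. After 24 h, compounds added at 50, 12.5, 3.125 and 0.78 µg/mL for 72 h at 37 °C. EC50 by Probit; triplicate, two experiments.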

[27] = tested on: HCC 2998; assay: Growth inhibition of human HCC2998 cells at 10 uM incubated for 48 hrs by sulforhodamine B assay; type: functional, cell-based; how it was run: as §2
[28] = tested on: SF-295; assay: Growth inhibition of human SF295 cells at 10 uM incubated for 48 hrs by sulforhodamine B assay; type: functional, cell-based; how it was run: as §1
[29] = tested on: Staphylococcus aureus; assay: Antibacterial activity against methicillin-sensitive Staphylococcus aureus ATCC 25923 after 24 hrs by resazurin dye based microdilution assay; type: functional; details: ATCC 25923, 24 h
How it was run: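 MIC taken as the lowest concentration giving visible inhibition and/or by resazurin (1 mg/mL). Gentamicin was the control. Run in duplicate, repeated at least three times.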

Compound | growth inhibition (GI) [1] | inhibition of growth at 3.4 µg/mL [2] | growth inhibition (GI) [3] | growth inhibition (GI) [4] | growth inhibition (GI) [5] | growth inhibition (GI) [6] | growth inhibition (GI) [7] | inhibition of growth at 62.5 µg/mL [8] | growth inhibition (GI) [9] | growth inhibition (GI) [10] | growth inhibition (GI) [11] | growth inhibition (GI) [12] | growth inhibition (GI) [13] | growth inhibition (GI) [14] | growth inhibition (GI) [15] | growth inhibition (GI) [16] | growth inhibition (GI) [17] | growth inhibition (GI) [18] | EC50 [19] | growth inhibition (GI) [20] | other results
Clc1ccc(C2=NN(c3ccc(Cl)cc3)C(c3cccc(Nc4ccnc5cc(Cl)ccc45)c3)C2)cc1 (stereo not drawn) | inactive | 0% | inactive | inactive | inactive | inactive | inactive | 11.8% | inactive | inactive | inactive | inactive | inactive | inactive | inactive | inactive | inactive | inactive | 55.8 µg/mL (≈ 103 µM) | inactive | inhibition of growth at 250 µg/mL [21]: 40.4%; inhibition of growth at 15.62 µg/mL [22]: 23.1%; inhibition of growth at 15.62 µg/mL [23]: 6.09%; inhibition of growth at 125 µg/mL [24]: 19.9%; growth inhibition (GI) [25]: inactive; EC50 [26]: 91.4 µg/mL (≈ 168 µM); growth inhibition (GI) [27]: inactive; growth inhibition (GI) [28]: inactive; MIC [29]: > 1000 µg/mL
COc1cc(C(=O)/C=C/c2cccc(Nc3ccnc4cc(Cl)ccc34)c2)cc(OC)c1OC | Active | 1.24% | Active | Active | Active | Active | Active | 7.6% | Active | Active | Active | Active | Active | Active | Active | Active | Active | Active | 1.09 µg/mL (≈ 2.3 µM) | Active | inhibition of growth at 250 µg/mL [21]: 13.7%; inhibition of growth at 15.62 µg/mL [22]: 0%; inhibition of growth at 15.62 µg/mL [23]: 4.77%; inhibition of growth at 125 µg/mL [24]: 10.7%; growth inhibition (GI) [25]: Active; EC50 [26]: 5.92 µg/mL (≈ 12.5 µM); growth inhibition (GI) [27]: Active; growth inhibition (GI) [28]: Active; MIC [29]: > 1000 µg/mL
